Converted amounts (≈) assume the structure as drawn. Non-standard residues stand in square brackets, D forms with d. Residues, ends and D or L forms follow the SMILES beside them. Aib = CC(C)(N)C(=O)O
How the values were obtained:
RAW264.7 [1] = assay: Induction of [3H]cholesterol efflux in mouse RAW264.7 cells after 24 hrs by scintillation counting; format: functional, cell-based; conditions: Mus musculus, RAW264.7; read-out: EC50
Summary of the method: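 Cholesterol efflux from RAW macrophages; EC50 reported in µM as the mean of three experiments.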

RAW264.7 [2] = assay: Cytotoxicity against mouse RAW264.7 cells after 24 hrs by MTT assay; format: cell-based; conditions: RAW264.7, 24 h
Summary of the method: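 RAW macrophage cytotoxicity examined at peptide concentrations up to 160 µM.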

Plasma [3] = assay: Incorporation into HDL fraction in wild type mouse plasma at 0.25 mg/ml after 2 hrs by size exclusion chromatography analysis
Plasma [4] = assay: Increase in pre-beta-HDL level in human plasma after 1 hr by ELISA; format: functional, cell-free
Summary of the method: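 Peptides were titrated into human plasma, with concentrations expressed in µg/ml, and pre-β-HDL was read out by ELISA using a pre-β antibody.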

[5] = Toxicity in human RBC assessed as hemolysis; format: cell-based, Erythrocyte; conditions: red blood cells (RBC)
Summary of the method: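 Red blood cell lysis assay; cytotoxicity reported as IC50 in µM.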

RAW264.7 [6] = assay: Induction of [3H]cholesterol efflux in mouse RAW264.7 cells at 30 uM after 24 hrs by scintillation counting; format: functional, cell-based
RAW264.7 [7] = assay: Induction of [3H]cholesterol efflux in mouse RAW264.7 cells at 100 uM after 24 hrs by scintillation counting; format: functional, cell-based
[8] = Toxicity in human RBC assessed as minimum lytic concentration; format: cell-based; conditions: erythrocyte

Row | SMILES | IC50 (RAW264.7 [2]) | IC50 [5] | MLC [8] | also measured
1 | C=CCCCCC[C@H](NC(=O)[C@H](CCC(=O)O)NC(=O)[C@H](CC(N)=O)NC(=O)[C@H](CC(C)C)NC(=O)[C@H](CCCCN)NC(=O)[C@H](CCC(=O)O)NC(=O)[C@H](CCCNC(=N)N)NC(=O)[C@@H](CCCCC=C)NC(=O)[C@H](CCC(=O)O)NC(=O)[C@H](CC(=O)O)NC(=O)[C@H](CC(C)C)NC(=O)[C@@H](NC(=O)[C@@H]1CCCN1)C(C)C)C(=O)N[C@@H](CC(C)C)C(=O)N[C@@H](CCC(=O)O)C(=O)N[C@@H](C)C(=O)N[C@@H](CC(C)C)C(=O)N[C@@H](CCCCN)C(=O)N[C@@H](CCC(N)=O)C(=O)N[C@@H](CCCCN)C(=O)N[C@@H](CC(C)C)C(=O)N[C@@H](CCCCN)C(=O)O | > 160 µM | > 160 µM | – | EC50 (RAW264.7 [1]): 0.8 µM; IC50 (Plasma [3]): Active; IC50 (Plasma [4]): Active
2 | C=CCCC[C@H](NC(=O)[C@H](CCC(=O)O)NC(=O)[C@H](CC(N)=O)NC(=O)[C@H](CC(C)C)NC(=O)[C@H](CCCC=C)NC(=O)[C@H](CCC(=O)O)NC(=O)[C@H](CCCNC(=N)N)NC(=O)[C@H](Cc1ccccc1)NC(=O)[C@H](CCC(=O)O)NC(=O)[C@H](CC(=O)O)NC(=O)[C@H](CC(C)C)NC(=O)[C@@H](NC(=O)[C@@H]1CCCN1)C(C)C)C(=O)N[C@@H](CC(C)C)C(=O)N[C@@H](CCC(=O)O)C(=O)N[C@@H](C)C(=O)N[C@@H](CC(C)C)C(=O)N[C@@H](CCCCN)C(=O)N[C@@H](CCC(N)=O)C(=O)N[C@@H](CCCCN)C(=O)N[C@@H](CC(C)C)C(=O)N[C@@H](CCCCN)C(=O)O | > 160 µM | > 160 µM | – | cholesterol efflux (RAW264.7 [6]): 7%
3 | CC(C)C[C@H](NC(=O)[C@H](C)NC(=O)[C@H](CCC(=O)O)NC(=O)[C@H](CC(C)C)NC(=O)C(C)(C)NC(=O)[C@H](CCC(=O)O)NC(=O)[C@H](CC(N)=O)NC(=O)[C@H](CC(C)C)NC(=O)[C@H](CCCCN)NC(=O)[C@H](CCC(=O)O)NC(=O)[C@H](CCCNC(=N)N)NC(=O)[C@H](Cc1ccccc1)NC(=O)[C@H](CCC(=O)O)NC(=O)[C@H](CC(=O)O)NC(=O)[C@H](CC(C)C)NC(=O)[C@@H](NC(=O)[C@@H]1CCCN1)C(C)C)C(=O)N[C@@H](CCCCN)C(=O)N[C@@H](CCC(N)=O)C(=O)N[C@@H](CCCCN)C(=O)N[C@@H](CC(C)C)C(=O)N[C@@H](CCCCN)C(=O)O (H-PVLDEFREKLNE[Aib]LEALKQKLK-OH) | > 160 µM | > 160 µM | – | cholesterol efflux (RAW264.7 [7]): 6%
4 | C[C@@H]1[C@H](O)[C@@H](C)/C=C/C=C/C=C/C=C/C=C/C=C/C=C/[C@H](O[C@@H]2O[C@H](C)[C@@H](O)[C@H](N)[C@@H]2O)C[C@@H]2O[C@](O)(C[C@@H](O)C[C@@H](O)[C@H](O)CC[C@@H](O)C[C@@H](O)CC(=O)O[C@H]1C)C[C@H](O)[C@H]2C(=O)O [AMPHOTERICIN B] | – | – | 2 µg/mL (≈ 2.16 µM) | –
5 | O=C(N[C@H](CO)[C@H](O)c1ccc([N+](=O)[O-])cc1)C(Cl)Cl [CHLORAMPHENICOL] | – | – | > 64 µg/mL | –
